Where a SMILES comes first, the peptide text is derived from it.

The species named for one test is Rattus norvegicus. Put plainly: Concentration of peptide at 50% maximal histamine release at concentration 10e-5 M. Type of test: functional. The method in brief: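 Rat peritoneal mast cells (Sprague–Dawley) lavaged into carbonate- and divalent-cation-free Tyrode's with 15 mM Hepes pH 7.2, 0.1% BSA, purified on Accudenz gradient; (1–2) × 10^3 cells/well with peptide, 37 °C 20 min. Residual cellular histamine freed by Triton X-100 then TFA, measured fluorometrically with phthalaldehyde/NaOH; n = 6; nonlinear regression.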
In the case of `CC[C@H](C)[C@H](N)C(=O)N[C@@H](CCCCN)C(=O)N[C@@H](CS)C(=O)N[C@@H](CC(N)=O)C(=O)N[C@@H](CS)C(=O)N[C@@H](C)C(=O)N[C@@H](CCCN=C(N)N)C(=O)N[C@@H](Cc1c[nH]cn1)C(=O)N[C@H](C(=O)N[C@H](C(=O)N[C@@H](CCCCN)C(=O)N1CCC[C@H]1C(=O)N[C@@H](Cc1c[nH]cn1)C(=O)N[C@H](C(=O)N[C@@H](CS)C(=O)N[C@@H](CCCN=C(N)N)C(=O)N[C@@H](CCCCN)C(=O)N[C@H](C(=O)N[C@@H](CS)C(=O)NCC(=O)N[C@@H](CCCCN)C(=O)N[C@@H](CC(N)=O)C(N)=O)[C@@H](C)CC)[C@@H](C)CC)[C@@H](C)CC)C(C)C` (H-IKCNCARHVIKPHICRKICGKN-NH2), the ED50 is reported as 12.54. Still for that read-out and setting: next, `CC[C@H](C)[C@H](N)C(=O)N[C@@H](CCCCN)C(=O)N[C@@H](CS)C(=O)N[C@@H](CC(N)=O)C(=O)N[C@@H](CS)C(=O)N[C@@H](CCCCN)C(=O)N[C@@H](CCCN=C(N)N)C(=O)N[C@@H](Cc1c[nH]cn1)C(=O)N[C@H](C(=O)N[C@H](C(=O)N[C@@H](CCCCN)C(=O)N1CCC[C@H]1C(=O)N[C@@H](Cc1c[nH]cn1)C(=O)N[C@H](C(=O)N[C@@H](CS)C(=O)N[C@@H](CCCN=C(N)N)C(=O)N[C@@H](C)C(=O)N[C@H](C(=O)N[C@@H](CS)C(=O)NCC(=O)N[C@@H](CCCCN)C(=O)N[C@@H](CC(N)=O)C(N)=O)[C@@H](C)CC)[C@@H](C)CC)[C@@H](C)CC)C(C)C` (H-IKCNCKRHVIKPHICRAICGKN-NH2): 0.77; `CC[C@H](C)[C@H](N)C(=O)N[C@@H](CCCCN)C(=O)N[C@@H](CS)C(=O)N[C@@H](CC(N)=O)C(=O)N[C@@H](CS)C(=O)N[C@@H](CCCCN)C(=O)N[C@@H](CCCN=C(N)N)C(=O)N[C@@H](Cc1c[nH]cn1)C(=O)N[C@H](C(=O)N[C@H](C(=O)N[C@@H](C)C(=O)N1CCC[C@H]1C(=O)N[C@@H](Cc1c[nH]cn1)C(=O)N[C@H](C(=O)N[C@@H](CS)C(=O)N[C@@H](CCCN=C(N)N)C(=O)N[C@@H](CCCCN)C(=O)N[C@H](C(=O)N[C@@H](CS)C(=O)NCC(=O)N[C@@H](CCCCN)C(=O)N[C@@H](CC(N)=O)C(N)=O)[C@@H](C)CC)[C@@H](C)CC)[C@@H](C)CC)C(C)C` (H-IKCNCKRHVIAPHICRKICGKN-NH2): 1.07.

The target in another test is T1, High affinity immunoglobulin epsilon receptor subunit alpha (Homo sapiens, UniProt P12319).
T1 sequence (P12319 whole entry): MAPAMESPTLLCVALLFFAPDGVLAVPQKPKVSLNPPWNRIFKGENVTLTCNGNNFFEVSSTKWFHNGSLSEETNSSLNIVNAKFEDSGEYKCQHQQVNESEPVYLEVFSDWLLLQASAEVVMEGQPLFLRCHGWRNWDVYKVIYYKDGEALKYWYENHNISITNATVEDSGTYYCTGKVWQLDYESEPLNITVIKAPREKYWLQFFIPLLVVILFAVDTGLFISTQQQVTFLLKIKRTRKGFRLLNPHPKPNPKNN
The experiment in a line: Binding affinity towards Fc-epsilon RI-alpha human mast cell receptor was determined. The method in brief:
(§1)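 Competitive fluorescence polarization: FcεRIα subunit of human IgE receptor expressed in insect cells (7 nM) with fluorescein-labelled MCD peptide tracer (4 nM) in PBS pH 7.4, unlabelled peptide 7–500 μM, 25 °C 5 min. Ex 485/em 535 nm, mP; tracer-alone background subtracted; mean of many consecutive readings; IC50 by nonlinear regression.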
Regarding `CC[C@H](C)[C@H](N)C(=O)N[C@@H](C)C(=O)N[C@@H](CS)C(=O)N[C@@H](CC(N)=O)C(=O)N[C@@H](CS)C(=O)N[C@@H](CCCCN)C(=O)N[C@@H](CCCN=C(N)N)C(=O)N[C@@H](Cc1c[nH]cn1)C(=O)N[C@H](C(=O)N[C@H](C(=O)N[C@@H](CCCCN)C(=O)N1CCC[C@H]1C(=O)N[C@@H](Cc1c[nH]cn1)C(=O)N[C@H](C(=O)N[C@@H](CS)C(=O)N[C@@H](CCCN=C(N)N)C(=O)N[C@@H](CCCCN)C(=O)N[C@H](C(=O)N[C@@H](CS)C(=O)NCC(=O)N[C@@H](CCCCN)C(=O)N[C@@H](CC(N)=O)C(N)=O)[C@@H](C)CC)[C@@H](C)CC)[C@@H](C)CC)C(C)C` (H-IACNCKRHVIKPHICRKICGKN-NH2), the half-maximal inhibitory concentration (IC50) worked out at 82 µM. The same measure, in the same setting: next, `CC[C@H](C)[C@H](N)C(=O)N[C@@H](CCCCN)C(=O)N[C@@H](CS)C(=O)N[C@@H](CC(N)=O)C(=O)N[C@@H](CS)C(=O)N[C@@H](CCCCN)C(=O)N[C@@H](CCCNC(=N)N)C(=O)N[C@@H](Cc1cnc[nH]1)C(=O)N[C@H](C(=O)N[C@H](C(=O)N[C@@H](CCCCN)C(=O)N1CCC[C@H]1C(=O)N[C@@H](Cc1cnc[nH]1)C(=O)N[C@H](C(=O)N[C@@H](CS)C(=O)N[C@@H](CCCNC(=N)N)C(=O)N[C@@H](C)C(=O)N[C@H](C(=O)N[C@@H](CS)C(=O)NCC(=O)N[C@@H](CCCCN)C(=O)N[C@@H](CC(N)=O)C(N)=O)[C@@H](C)CC)[C@@H](C)CC)[C@@H](C)CC)C(C)C` (H-IKCNCKRHVIKPHICRAICGKN-NH2): 153 µM; `CC[C@H](C)[C@H](N)C(=O)N[C@@H](CCCCN)C(=O)N[C@@H](CS)C(=O)N[C@@H](CC(N)=O)C(=O)N[C@@H](CS)C(=O)N[C@@H](CCCCN)C(=O)N[C@@H](CCCNC(=N)N)C(=O)N[C@@H](Cc1cnc[nH]1)C(=O)N[C@H](C(=O)N[C@H](C(=O)N[C@@H](C)C(=O)N1CCC[C@H]1C(=O)N[C@@H](Cc1cnc[nH]1)C(=O)N[C@H](C(=O)N[C@@H](CS)C(=O)N[C@@H](CCCNC(=N)N)C(=O)N[C@@H](CCCCN)C(=O)N[C@H](C(=O)N[C@@H](CS)C(=O)NCC(=O)N[C@@H](CCCCN)C(=O)N[C@@H](CC(N)=O)C(N)=O)[C@@H](C)CC)[C@@H](C)CC)[C@@H](C)CC)C(C)C` (H-IKCNCKRHVIAPHICRKICGKN-NH2): 153 µM. In the case of `CC[C@H](C)[C@H](N)C(=O)N[C@@H](CCCCN)C(=O)N[C@@H](CS)C(=O)N[C@@H](CC(N)=O)C(=O)N[C@@H](CS)C(=O)N[C@@H](CCCCN)C(=O)N[C@@H](CCCN=C(N)N)C(=O)N[C@@H](Cc1c[nH]cn1)C(=O)N[C@H](C(=O)N[C@H](C(=O)N[C@@H](CCCCN)C(=O)N1CCC[C@H]1C(=O)N[C@@H](Cc1c[nH]cn1)C(=O)N[C@H](C(=O)N[C@@H](CS)C(=O)N[C@@H](CCCN=C(N)N)C(=O)N[C@@H](CCCCN)C(=O)N[C@H](C(=O)N[C@@H](CS)C(=O)NCC(=O)N[C@@H](C)C(=O)N[C@@H](CC(N)=O)C(N)=O)[C@@H](C)CC)[C@@H](C)CC)[C@@H](C)CC)C(C)C` (H-IKCNCKRHVIKPHICRKICGAN-NH2), the IC50 was found to be 153 µM. The same measure, in the same setting: next, `CC[C@H](C)[C@H](N)C(=O)N[C@@H](CCCCN)C(=O)N[C@@H](CS)C(=O)N[C@@H](CC(N)=O)C(=O)N[C@@H](CS)C(=O)N[C@@H](C)C(=O)N[C@@H](CCCNC(=N)N)C(=O)N[C@@H](Cc1cnc[nH]1)C(=O)N[C@H](C(=O)N[C@H](C(=O)N[C@@H](CCCCN)C(=O)N1CCC[C@H]1C(=O)N[C@@H](Cc1cnc[nH]1)C(=O)N[C@H](C(=O)N[C@@H](CS)C(=O)N[C@@H](CCCNC(=N)N)C(=O)N[C@@H](CCCCN)C(=O)N[C@H](C(=O)N[C@@H](CS)C(=O)NCC(=O)N[C@@H](CCCCN)C(=O)N[C@@H](CC(N)=O)C(N)=O)[C@@H](C)CC)[C@@H](C)CC)[C@@H](C)CC)C(C)C` (H-IKCNCARHVIKPHICRKICGKN-NH2): 71 µM.

In the next test the target is T1, High affinity immunoglobulin epsilon receptor subunit alpha. The experiment in a line: Binding affinity towards Fc-epsilon RI-alpha mast cell receptor human mast cell receptor was determined. Put shortly:
as §1
For `CC[C@H](C)[C@H](N)C(=O)N[C@@H](CCCCN)C(=O)N[C@@H](CS)C(=O)N[C@@H](CC(N)=O)C(=O)N[C@@H](CS)C(=O)N[C@@H](CCCCN)C(=O)N[C@@H](CCCN=C(N)N)C(=O)N[C@@H](Cc1c[nH]cn1)C(=O)N[C@H](C(=O)N[C@H](C(=O)N[C@@H](CCCCN)C(=O)N1CCC[C@H]1C(=O)N[C@@H](Cc1c[nH]cn1)C(=O)N[C@H](C(=O)N[C@@H](CS)C(=O)N[C@@H](CCCN=C(N)N)C(=O)N[C@@H](CCCCN)C(=O)N[C@H](C(=O)N[C@@H](CS)C(=O)NCC(=O)N[C@@H](CCCCN)C(=O)N[C@@H](CC(N)=O)C(N)=O)[C@@H](C)CC)[C@@H](C)CC)[C@@H](C)CC)C(C)C` (H-IKCNCKRHVIKPHICRKICGKN-NH2), the half-maximal inhibitory concentration (IC50) amounted to 114 µM.

These data come from ChEMBL document CHEMBL1145832, “Histamine-releasing activity and binding to the FcepsilonRI alpha human mast cell receptor subunit of mast cell degranulating peptide analogues with alanine substitutions” (J Med Chem, 2003).
